Data from ChEMBL document CHEMBL1124515, “3,7-Dideazapurine nucleosides. Synthesis and antitumor activity of 1-deazatubercidin and 2-chloro-2'-deoxy-3,7-dideazaadenosine” (1989).
The source made the active and inactive calls. The calls are words filed in the database; no cut-off is given here.

Legend:
HL-60 = assay: Compound (1 x 10e-4 M) was evaluated in vitro for its ability to inhibit the growth of the human promyelocytic leukemia HL-60; Inactive until maximum tested concentration of 1xe-4 M; type: functional, cell-based
Homo sapiens [1] = species: Homo sapiens; assay: Compound (1 x 10e-4 M) was evaluated in vitro for its ability to inhibit the growth of the human epidermoid carcinoma KB; Inactive until maximum tested concentration of 1xe-4 M; type: functional
L1210 = assay: Compound (1 x 10e-4 M) was evaluated in vitro for its ability to inhibit the growth of the murine leukemia L1210; Inactive until maximum tested concentration of 1xe-4 M; type: functional, cell-based; conditions: Mus musculus
P388 = assay: Compound (1 x 10e-4 M) was evaluated in vitro for its ability to inhibit the growth of the murine leukemia P388; Inactive until maximum tested concentration of 1xe-4 M; type: functional, cell-based; conditions: Mus musculus
Homo sapiens [2] = species: Homo sapiens; assay: Compound (1 x 10e-4 M) was evaluated in vitro for its ability to inhibit the growth of the human epidermoid carcinoma KB; type: functional
In short: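 KB cells in exponential growth, in RPMI-1640 with antibiotics, 3 mM glutamine, 10 mM HEPES and 5% heat-inactivated newborn calf serum. Seeded at 5 × 10³ cells/well and exposed in quadruplicate to compound (DMSO ≤0.5% final), up to a maximum of 1×10^-4 M, for 48 h at 37 °C. [¹²⁵I]-5-iodo-2'-deoxyuridine plus 5-fluoro-2'-deoxyuridine then added for 18 h. Cells trypsin/EDTA-detached, filter-harvested and γ-counted. Inhibition expressed as % of control incorporation.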

| Compound | ID50 (HL-60) | ID50 (Homo sapiens [1]) | ID50 (L1210) | ID50 (P388) | ID50 (Homo sapiens [2]) [nM] |
| --- | --- | --- | --- | --- | --- |
| Nc1nc(Cl)cc2c1ccn2[C@H]1C[C@H](O)[C@@H](CO)O1 | Inactive until maximum tested concentration of 1xe-4 M | Inactive until maximum tested concentration of 1xe-4 M | Inactive until maximum tested concentration of 1xe-4 M | Inactive until maximum tested concentration of 1xe-4 M |  |
| Nc1nc(Cl)cc2c1ccn2[C@@H]1O[C@H](CO)[C@@H](O)[C@H]1O | Inactive until maximum tested concentration of 1xe-4 M | Inactive until maximum tested concentration of 1xe-4 M | Inactive until maximum tested concentration of 1xe-4 M | Inactive until maximum tested concentration of 1xe-4 M |  |
| Nc1nccc2c1ccn2[C@H]1C[C@H](O)[C@@H](CO)O1 | Inactive until maximum tested concentration of 1xe-4 M | Inactive until maximum tested concentration of 1xe-4 M | Inactive until maximum tested concentration of 1xe-4 M | Inactive until maximum tested concentration of 1xe-4 M |  |
| Nc1ncnc2c1ccn2[C@@H]1O[C@H](CO)[C@@H](O)[C@H]1O |  |  |  |  | 52 |
| Nc1nccc2c1ccn2[C@@H]1O[C@H](CO)[C@@H](O)[C@H]1O | Inactive until maximum tested concentration of 1xe-4 M | Inactive until maximum tested concentration of 1xe-4 M | Inactive until maximum tested concentration of 1xe-4 M | Inactive until maximum tested concentration of 1xe-4 M |  |
